Assay results from ChEMBL document CHEMBL1133543, “Effect of ring fluorination on the pharmacology of hallucinogenic tryptamines” (J Med Chem, 2000).
pEC50, pKi: −log10 of the molar value.

Columns and labels:
[1] = target: 5-hydroxytryptamine receptor 2A (Rattus norvegicus) (UniProt P14842); assay: Intrinsic activity was determined at 5-hydroxytryptamine 2A receptor which is percentage response given compared with the response produced by 10 uM serotonin.
How it was run: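 Cells were pretreated 15 min with 10 µM pargyline and 10 mM LiCl, then exposed to agonist for 30 min at 37 °C. Inositol phosphates were separated on Dowex-1 and counted. EC50 was taken for PI turnover. Intrinsic activity is the response relative to 10 µM serotonin. Repeated 3-4 times.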

[2] = target: T1, 5-hydroxytryptamine receptor 2A (Rattus norvegicus, UniProt P14842); assay: Evaluated for the effective concentration at [125I]-DOI-labeled rat 5-hydroxytryptamine 2A receptor
[3] = target: T2, 5-hydroxytryptamine receptor 1A (Homo sapiens, UniProt P08908); assay: Evaluated for the binding constant at [3H]8-OH-DPAT-labeled human 5-hydroxytryptamine 1A receptor
T2 sequence (P08908 whole entry): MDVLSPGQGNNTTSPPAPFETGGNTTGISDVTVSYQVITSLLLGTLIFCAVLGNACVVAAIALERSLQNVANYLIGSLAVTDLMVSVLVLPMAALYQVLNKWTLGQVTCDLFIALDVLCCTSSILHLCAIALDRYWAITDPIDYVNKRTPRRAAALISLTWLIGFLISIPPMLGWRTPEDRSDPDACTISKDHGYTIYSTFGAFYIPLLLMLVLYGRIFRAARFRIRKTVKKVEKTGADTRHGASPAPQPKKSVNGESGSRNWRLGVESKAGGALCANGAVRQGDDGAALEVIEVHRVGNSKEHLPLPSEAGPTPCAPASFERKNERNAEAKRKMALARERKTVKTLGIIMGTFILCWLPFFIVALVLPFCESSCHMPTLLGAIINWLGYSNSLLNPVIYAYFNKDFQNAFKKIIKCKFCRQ

[4] = species on record: Rattus norvegicus; assay: Evaluated in the two-lever drug discrimination assay in LSD trained rats to assess hallucinogenic-like activity (95% confidence intervals); assay type: functional
How it was run: (§1)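 Rats trained (FR50, 15-min sessions) to discriminate ip training drug from saline: LSD 0.08 mg/kg (186 nmol/kg), DOI 0.4 mg/kg (1.12 µmol/kg) or LY293284 0.025 mg/kg (75 nmol/kg), in 0.9% saline. Test drugs given ip 30 min (or 15 min) before extinction sessions. At least three doses, at least eight rats per dose. Scored quantally as %SDL. ED50 and 95% CI by Litchfield–Wilcoxon.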

[5] = target: T1, 5-hydroxytryptamine receptor 2A; assay: Evaluated for the binding constant at [125I]-DOI-labeled rat 5-hydroxytryptamine 2A receptor
How it was run: (§2)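 Competition binding with membranes from harvested cells. Rat 5-HT2A or 5-HT2C receptors were expressed in NIH3T3 cells and labelled with 0.20 nM [125I]DOI. […] Buffer was 50 mM Tris, 0.5 mM EDTA, 10 mM MgCl2, pH 7.4. Incubation ran 60 min at 25 °C, then filtration and counting. Ten concentrations were run in duplicate, n = 3-5. Ki was obtained by Cheng–Prusoff.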

[6] = target: T2, 5-hydroxytryptamine receptor 1A; assay: EC50 for inhibition of 50 uM forskolin-stimulated cAMP accumulation against 5-hydroxytryptamine 1A receptor; assay type: functional
[7] = target: T3, 5-hydroxytryptamine receptor 2C (Rattus norvegicus, UniProt P08909); assay: Evaluated for the binding constant at [125I]-DOI-labeled rat 5-hydroxytryptamine 2C receptor; how it was run: as §2
T3 sequence (P08909 whole entry): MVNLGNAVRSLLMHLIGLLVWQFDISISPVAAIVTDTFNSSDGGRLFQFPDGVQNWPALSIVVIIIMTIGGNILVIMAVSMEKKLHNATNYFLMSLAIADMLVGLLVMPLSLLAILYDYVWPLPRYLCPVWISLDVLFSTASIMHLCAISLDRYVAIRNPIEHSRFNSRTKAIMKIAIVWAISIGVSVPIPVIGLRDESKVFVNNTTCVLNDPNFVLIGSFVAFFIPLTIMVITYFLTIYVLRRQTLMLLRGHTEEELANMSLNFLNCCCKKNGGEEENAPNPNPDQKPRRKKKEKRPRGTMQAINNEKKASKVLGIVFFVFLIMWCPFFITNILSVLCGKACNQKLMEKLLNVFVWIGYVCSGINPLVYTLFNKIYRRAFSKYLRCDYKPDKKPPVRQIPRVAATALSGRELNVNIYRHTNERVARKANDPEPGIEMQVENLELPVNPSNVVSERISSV

[8] = species on record: Rattus norvegicus; assay: Evaluated in the two-lever drug discrimination assay in DOI trained rats to assess hallucinogenic-like activity (95% confidence intervals); assay type: functional; how it was run: as §1
[9] = tested on: Rattus norvegicus; assay: Maximum percentage of LSD-trained rats responding on the training drug lever at 8 umol/kg; assay type: functional; how it was run: as §1
[10] = tested on: Rattus norvegicus; assay: Maximum percentage of DOI-trained rats responding on the training drug lever at 8 umol/kg; assay type: functional; how it was run: as §1
[11] = target: T4, 5-hydroxytryptamine receptor 1A (Rattus norvegicus) (UniProt P19327); assay: Evaluated for the 5-hydroxytryptamine 1A receptor agonist activity in LY-293284 trained rats; assay type: functional; how it was run: as §1
T4 sequence (whole entry): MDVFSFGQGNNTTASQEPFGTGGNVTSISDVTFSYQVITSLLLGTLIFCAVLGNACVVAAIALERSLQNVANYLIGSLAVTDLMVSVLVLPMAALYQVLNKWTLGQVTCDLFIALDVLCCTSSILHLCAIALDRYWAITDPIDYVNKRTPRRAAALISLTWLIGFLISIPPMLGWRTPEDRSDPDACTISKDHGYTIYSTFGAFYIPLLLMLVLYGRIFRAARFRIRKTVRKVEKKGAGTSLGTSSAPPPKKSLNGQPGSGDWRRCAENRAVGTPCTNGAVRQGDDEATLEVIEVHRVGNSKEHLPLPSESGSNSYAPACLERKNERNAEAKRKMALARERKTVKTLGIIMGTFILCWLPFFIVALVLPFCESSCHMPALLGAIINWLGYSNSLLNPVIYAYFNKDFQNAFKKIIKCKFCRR

[12] = target: T2, 5-hydroxytryptamine receptor 1A; assay: Evaluated for the binding constant at [3H]8-OH-DPAT-labeled human 5-hydroxytryptamine 1A receptor receptor
[13] = tested on: Rattus norvegicus; assay: Maximum percentage of LSD-trained rats responding on the training drug lever at 2 umol/kg; assay type: functional; how it was run: as §1
[14] = tested on: Rattus norvegicus; assay: Maximum percentage of DOI-trained rats responding on the training drug lever at 1 umol/kg; assay type: functional; how it was run: as §1
[15] = tested on: Rattus norvegicus; assay: Maximum percentage of DOI-trained rats responding on the training drug lever at 4 umol/kg; assay type: functional; how it was run: as §1

T1 sequence (P14842 whole entry): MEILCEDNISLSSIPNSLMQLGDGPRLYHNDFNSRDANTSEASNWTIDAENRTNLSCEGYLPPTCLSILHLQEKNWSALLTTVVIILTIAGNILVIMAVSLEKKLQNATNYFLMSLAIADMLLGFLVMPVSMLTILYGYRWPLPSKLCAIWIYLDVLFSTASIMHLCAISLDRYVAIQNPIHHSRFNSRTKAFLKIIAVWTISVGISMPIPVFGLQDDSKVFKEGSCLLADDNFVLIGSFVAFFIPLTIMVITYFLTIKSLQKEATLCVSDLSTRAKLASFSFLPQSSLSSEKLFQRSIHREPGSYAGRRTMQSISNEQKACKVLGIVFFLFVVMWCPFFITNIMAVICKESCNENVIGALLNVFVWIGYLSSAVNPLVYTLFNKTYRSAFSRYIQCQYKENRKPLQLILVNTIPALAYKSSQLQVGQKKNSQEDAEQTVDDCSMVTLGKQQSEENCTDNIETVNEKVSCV
5-hydroxytryptamine receptor 2A (Rattus norvegicus), sequence (P14842 whole entry): as above

| SMILES | Intrinsic activity [1] [%] | pEC50 [2] | pKi [3] | ED50 [4] [µmol/kg] | pKi [5] | pEC50 [6] | pKi [7] | other results |
| --- | --- | --- | --- | --- | --- | --- | --- | --- |
| CCN(CC)CCc1c[nH]c2ccc(OC)cc12 | 99 | 5.62 | 8.77 | 1.49 | 7.38 | 7.66 | 7.80 |  |
| CCN(CC)C(=O)[C@@H]1C=C2c3cccc4[nH]cc(c34)C[C@H]2N(C)C1 [LYSERGIDE] |  |  |  | 0.037 |  |  |  | ED50 [8]: 0.014 µmol/kg |
| COc1cc(CC(C)N)c(OC)cc1I (centres undefined) |  |  |  | 0.27 |  |  |  | ED50 [8]: 0.3 µmol/kg |
| CCN(CC)CCc1c[nH]c2cc(F)ccc12 | 63 | 4.47 | 6.59 |  | 6.84 | 5.43 | 6.68 | ED50 [9]: 40 µmol/kg; ED50 [10]: 33 µmol/kg |
| CCCN(CCC)C1CCc2cccc(O)c2C1 (centres undefined) |  |  |  |  |  |  |  | ED50 [11]: 0.099 µmol/kg |
| CN(C)CCc1c[nH]c2c(F)ccc(O)c12 | 76 | 5.31 |  |  | 7.89 |  | 8.27 | pKi [12]: 6.92; ED50 [9]: 63 µmol/kg |
| CCN(CC)CCc1c[nH]c2ccccc12 | 82 | 5.27 | 7.33 | 2.53 | 6.88 | 6.17 | 6.98 |  |
| COc1ccc2[nH]cc(CCN(C)C)c2c1F | 88 | 4.74 |  |  | 6.91 | 9.03 | 7.26 | ED50 [13]: 22 µmol/kg; ED50 [14]: 66 µmol/kg; ED50 [11]: 0.17 µmol/kg |
| COc1cc2c(CCN(C)C)c[nH]c2cc1F | 110 | 5.10 | 7.07 | 4.72 | 7.48 |  | 7.72 | ED50 [15]: 50 µmol/kg |
| CCCN(CCC)C1Cc2c[nH]c3ccc(C(C)=O)c(c23)C1 (centres undefined) [LY-293284] |  |  |  |  |  | 9.89 |  | ED50 [11]: 0.031 µmol/kg |
| CN(C)CCc1c[nH]c2cc(F)cc(O)c12 | 85 | 5.59 | 6.94 |  |  |  | 8.13 |  |
